Test results: ChEMBL document CHEMBL4689842, “EUbOPEN Chemogenomics Library wave 1” (2021)

Test system: HEK-293T
Experiment: Multiplex assay against HEK293T;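 as to Population Tubulin-Different-Phenotype (%): share of the cells with healthy nuclei that show this phenotype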
Assay type: toxicity, cell-based
Settings: human
Method in brief: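 Live cells carried four stains from seeding: Hoechst33342, BioTracker Green Microtubule Cytoskeleton Dye, MitoTracker Red and Annexin V Alexa Fluor 680. They were imaged on a CQ1 microscope at 37°C and 5% CO2 after compound addition. Using CellPathfinder machine-learning gating, cells were split into Hoechst high-intensity objects or normal cells, normal cells into healthy, pyknosed or fragmented nuclei, and pyknosed cells into mitotic or apoptotic; tubulin, mitochondrial-mass and membrane-permeability phenotypes are per cents of healthy-nucleus cells.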

[1] = 12 h, 1 µM, compound concentration 1 uM, replicate 1
[2] = 12 h, 1 µM, compound concentration 1 uM, replicate 2
[3] = 12 h, 10 µM, compound concentration 10 uM, replicate 1
[4] = 12 h, 10 µM, compound concentration 10 uM, replicate 2
[5] = 24 h, 1 µM, compound concentration 1 uM, replicate 1
[6] = 24 h, 1 µM, compound concentration 1 uM, replicate 2
[7] = 24 h, 10 µM, compound concentration 10 uM, replicate 1
[8] = 24 h, 10 µM, compound concentration 10 uM, replicate 2

Compound: CC(C)CC(=O)Nc1[nH]nc2c1CN(C(=O)C1CCN(C)CC1)C2(C)C [PHA-793887]
- Population Apoptotic (%) [1]: 21%
- Population Fragmented Nuclei (%) [1]: 10%
- Population Healthy Nuclei (%) [1]: 72%
- Population Hoechst High Intensity Objects (%) [1]: 8%
- Population Membrane Permeable-Phenotype (%) [1]: 5%
- Population Mitochondria Different-Phenotype (%) [1]: 4%
- Population Mitotic Cells (%) [1]: 78%
- Population Normal (%) [1]: 91%
- Population Pyknosed Nuclei (%) [1]: 17%
- Population Tubulin-Different-Phenotype (%) [1]: 2%
- Total Cell Count [1]: 604
- Population Apoptotic (%) [2]: 20%
- Population Fragmented Nuclei (%) [2]: 9%
- Population Healthy Nuclei (%) [2]: 87%
- Population Hoechst High Intensity Objects (%) [2]: 2%
- Population Membrane Permeable-Phenotype (%) [2]: 1%
- Population Mitochondria Different-Phenotype (%) [2]: 6%
- Population Mitotic Cells (%) [2]: 80%
- Population Normal (%) [2]: 97%
- Population Pyknosed Nuclei (%) [2]: 3%
- Population Tubulin-Different-Phenotype (%) [2]: 4%
- Total Cell Count [2]: 1420
- Population Apoptotic (%) [3]: 21%
- Population Fragmented Nuclei (%) [3]: 13%
- Population Healthy Nuclei (%) [3]: 69%
- Population Hoechst High Intensity Objects (%) [3]: 12%
- Population Membrane Permeable-Phenotype (%) [3]: 2%
- Population Mitochondria Different-Phenotype (%) [3]: 7%
- Population Mitotic Cells (%) [3]: 78%
- Population Normal (%) [3]: 87%
- Population Pyknosed Nuclei (%) [3]: 16%
- Population Tubulin-Different-Phenotype (%) [3]: 3%
- Total Cell Count [3]: 585
- Population Apoptotic (%) [4]: 25%
- Population Fragmented Nuclei (%) [4]: 7%
- Population Healthy Nuclei (%) [4]: 89%
- Population Hoechst High Intensity Objects (%) [4]: 5%
- Population Membrane Permeable-Phenotype (%) [4]: 0%
- Population Mitotic Cells (%) [4]: 74%
- Population Normal (%) [4]: 94%
- Population Pyknosed Nuclei (%) [4]: 2%
- Population Tubulin-Different-Phenotype (%) [4]: 2%
- Total Cell Count [4]: 1190
- Population Apoptotic (%) [5]: 27%
- Population Fragmented Nuclei (%) [5]: 9%
- Population Healthy Nuclei (%) [5]: 81%
- Population Hoechst High Intensity Objects (%) [5]: 4%
- Population Membrane Permeable-Phenotype (%) [5]: 7%
- Population Mitochondria Different-Phenotype (%) [5]: 3%
- Population Mitotic Cells (%) [5]: 72%
- Population Normal (%) [5]: 95%
- Population Pyknosed Nuclei (%) [5]: 9%
- Population Tubulin-Different-Phenotype (%) [5]: 4%
- Total Cell Count [5]: 638
- Population Apoptotic (%) [6]: 11%
- Population Fragmented Nuclei (%) [6]: 23%
- Population Healthy Nuclei (%) [6]: 72%
- Population Hoechst High Intensity Objects (%) [6]: 3%
- Population Membrane Permeable-Phenotype (%) [6]: 2%
- Population Mitochondria Different-Phenotype (%) [6]: 2%
- Population Mitotic Cells (%) [6]: 88%
- Population Normal (%) [6]: 96%
- Population Pyknosed Nuclei (%) [6]: 3%
- Population Tubulin-Different-Phenotype (%) [6]: 6%
- Total Cell Count [6]: 1935
- Population Apoptotic (%) [7]: 25%
- Population Fragmented Nuclei (%) [7]: 13%
- Population Healthy Nuclei (%) [7]: 70%
- Population Hoechst High Intensity Objects (%) [7]: 15%
- Population Membrane Permeable-Phenotype (%) [7]: 4%
- Population Mitochondria Different-Phenotype (%) [7]: 7%
- Population Mitotic Cells (%) [7]: 75%
- Population Normal (%) [7]: 84%
- Population Pyknosed Nuclei (%) [7]: 15%
- Population Tubulin-Different-Phenotype (%) [7]: 8%
- Total Cell Count [7]: 545
- Population Apoptotic (%) [8]: 36%
- Population Fragmented Nuclei (%) [8]: 11%
- Population Healthy Nuclei (%) [8]: 86%
- Population Hoechst High Intensity Objects (%) [8]: 4%
- Population Membrane Permeable-Phenotype (%) [8]: 1%
- Population Mitotic Cells (%) [8]: 63%
- Population Normal (%) [8]: 95%
- Population Pyknosed Nuclei (%) [8]: 2%
- Population Tubulin-Different-Phenotype (%) [8]: 4%
- Total Cell Count [8]: 1297
